Four compounds from ChEMBL document CHEMBL2040844, “Anthranilic acid-based diamides derivatives incorporating aryl-isoxazoline pharmacophore as potential anticancer agents: design, synthesis and biological evaluation” (Eur J Med Chem, 2012) can be followed below.

Where only a bound is given, the exact number is not on record here.

Assay [1] concerns BGC-823. Kind of assay: Growth inhibition of human BGC823 cells at 40 ug/ml after 72 hrs by MTT assay. It is filed as functional. The settings on record: BGC-823, 72 h, read-out: GI. The procedure, abridged: (§1)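 Single-concentration screen at 40 µg/mL, reported as % cell growth inhibition. Cells were seeded at 2 × 10⁴ per well, grown to subconfluence, then treated for 72 h at 37 °C in humidified 5% CO₂. MTT was added for 4 h, formazan was dissolved in DMSO, and absorbance was read at 570 nm. Triplicate wells, three independent experiments; 5-FU served as positive control.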
In general terms: Tetrazolium assays rely on reduction of a dye to a coloured formazan, in cell work by metabolically active cells.

The subject of assay [2] is HepG2. Kind of assay: Growth inhibition of human HepG2 cells at 40 ug/ml after 72 hrs by MTT assay. It is filed as functional. The settings on record: HepG2, 72 h, read-out: GI. Put shortly:
as §1

Assay [3] concerns MCF7. In words: Growth inhibition of human MCF7 cells at 40 ug/ml after 72 hrs by MTT assay. The assay is classed as functional. The settings on record: MCF7, 72 h, read-out: GI. Put shortly: as §1
Assay [4] deals with NCI-H460. Kind of assay: Growth inhibition of human NCI-H460 cells at 40 ug/ml after 72 hrs by MTT assay. It is filed as functional. The settings on record: NCI-H460, 72 h, read-out: GI. Put shortly:
as §1

Assay [5] deals with HepG2. In words: Cytotoxicity against human HepG2 cells after 72 hrs by MTT assay. It is filed as functional, cell-based. The conditions noted are these: for IC50: HepG2, 72 h. The procedure, abridged:
(§2)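 MTT assay. Cells were seeded at 2 × 10⁴ per well, grown to subconfluence, then exposed to serial dilutions of compound in test medium for 72 h at 37 °C in humidified 5% CO₂. MTT was added for 4 h, formazan was dissolved in DMSO, and absorbance was read at 570 nm. IC50 values were derived from dose-response. Triplicate wells, three independent experiments; 5-FU served as positive control.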

Assay [6] has as its system MCF7. In words: Cytotoxicity against human MCF7 cells after 72 hrs by MTT assay. The assay is classed as functional, cell-based. The conditions noted are these: MCF7, 72 h. Put shortly: as §2
Assay [7] relates to SGC-7901. Kind of assay: Growth inhibition of human SGC7901 cells at 40 ug/ml after 72 hrs by MTT assay. It is filed as functional. The settings on record: SGC-7901, 72 h, read-out: GI. Put shortly:
as §1

For assay [8], the system named is NCI-H460. Kind of assay: Cytotoxicity against human NCI-H460 cells after 72 hrs by MTT assay. It is filed as functional, cell-based. The conditions noted are these: NCI-H460, 72 h. The procedure, abridged:
as §2

Assay [9] has as its system BGC-823. Kind of assay: Cytotoxicity against human BGC823 cells after 72 hrs by MTT assay. It is filed as functional, cell-based. The conditions noted are these: for IC50: BGC-823, 72 h. The procedure, abridged:
as §2

The test system of assay [10] is SGC-7901. Kind of assay: Cytotoxicity against human SGC7901 cells after 72 hrs by MTT assay. It is filed as functional, cell-based. The conditions noted are these: SGC-7901, 72 h. Put shortly: as §2

In general, IC50 refers to the concentration that gives 50% inhibition. Take `Cc1cc(Cl)cc2c(=O)oc(C3CC(c4ccc(Cl)cc4)=NO3)nc12` (configuration not stated): the inhibition of growth at 40 µg/mL with BGC-823 [1] was determined as 31.5%; in the assay with HepG2 [2] it was 52.4%; in the assay with MCF7 [3] it was 37.7%; with NCI-H460 [4], 58.1%; with SGC-7901 [7] it was 35.6%. Besides, the IC50 is 43.6 µM with HepG2 [5]; 68.7 µM in the assay on MCF7 [6]; 41.9 µM with NCI-H460 [8]; 54.4 µM in the assay on BGC-823 [9]; 68.8 µM in the assay on SGC-7901 [10].

Consider `COc1cc(C2=NOC(C(=O)Nc3c(C)cc(Cl)cc3C(=O)NC3CCCCC3)C2)cc(OC)c1OC` (configuration not stated), for which the inhibition of growth at 40 µg/mL in the assay on BGC-823 [1] was determined as 69.7%; in the assay with HepG2 [2], 64%; in the assay with MCF7 [3], 62.7%; in the assay on NCI-H460 [4], 74%; in the assay with SGC-7901 [7], 60.2%. Moreover, the Activity entry with HepG2 [5] and in the assay on BGC-823 [9] was “Dose-dependent effect” in each case. Also, the IC50 was 34.8 µM in the assay with HepG2 [5]; 22.4 µM in the assay on MCF7 [6]; 24.7 µM in the assay on NCI-H460 [8]; 23.3 µM in the assay on BGC-823 [9]; 36.8 µM in the assay with SGC-7901 [10].

As for `CCCNC(=O)c1cc(Cl)cc(C)c1NC(=O)C1CC(c2ccc(F)cc2)=NO1` (configuration not stated), the inhibition of growth at 40 µg/mL in the assay on BGC-823 [1] amounted to 23.5%; in the assay on HepG2 [2], 29.1%; in the assay with MCF7 [3], 33%; in the assay on NCI-H460 [4], 20%; with SGC-7901 [7] it was 30.5%. Also, the IC50 with HepG2 [5], with MCF7 [6], in the assay with NCI-H460 [8], in the assay with BGC-823 [9] and in the assay on SGC-7901 [10] was above 100 µM in each case.

Consider `CNC(=O)c1cc(Cl)cc(C)c1NC(=O)C1CC(c2ccc(Cl)cc2)=NO1` (configuration not stated), for which the inhibition of growth at 40 µg/mL in the assay with BGC-823 [1] came to 13.2%; in the assay with HepG2 [2], 18.7%; in the assay on MCF7 [3], 22.6%; in the assay on NCI-H460 [4], 0%; with SGC-7901 [7] it was 24.6%. For the same compound, the IC50 in the assay on HepG2 [5], in the assay with MCF7 [6], in the assay on NCI-H460 [8], with BGC-823 [9] and in the assay on SGC-7901 [10] was above 100 µM throughout.
